# Experimental data reported in paper PMC12392337 (Archives of toxicology, 2022).
# Like-named read-outs stand apart in the source and are kept apart here.
# Columns and labels:
# [1] = system: CYP2A6-expressing TK6 cells; test: Relative cytotoxicity; assay type: cell-based, human; details: for cytotoxicity at the highest concentration tested: 24 h, data not shown
# [2] = system: CYP2A6-expressing TK6 cells; test: MultiFlow DNA damage assay, γH2A.X formation; assay type: cell-based, human; details: for BMD50 for γH2A.X induction: Bayesian benchmark dose modeling, model-averaged, CES 0.5, 24-h treatment
# [3] = system: CYP2A6-expressing TK6 cells; test: MultiFlow DNA damage assay, nuclear P53; assay type: cell-based, human; details: 24 h; for nuclear P53 response (in words): concentrations studied; for increase in nuclear P53 vs vehicle control: 100 μM
# [4] = system: CYP2A6-expressing TK6 cells; test: In vitro micronucleus assay; assay type: cell-based, human; details: for %MN response (in words): NDIPA and NDBA at concentrations up to 1 mM; for BMD50 for MN frequency: Bayesian benchmark dose modeling, model-averaged, CES 0.5, 24-h treatment; for genotoxic potency relative to NMPA (BMD50 estimates, both endpoints): MN and γH2A.X BMD50 in CYP2A6-expressing TK6 cells, fold weaker than NMPA
# [5] = system: CYP2A6-expressing TK6 cells; test: Cell cycle analysis; assay type: cell-based, human; details: 24 h; for percentage of cells in G2/M phase: vehicle controls 21.6%
# [6] = system: TK6 cells transduced with CYP2A6, 1A1, 2E1, and 3A4; test: NDBA level in cell culture medium by UPLC-MS/MS; assay type: in vitro ADME, human; details: 12.5 μM, 24 h; CYP2A6, 1A1, 2E1, and 3A4 expressed in TK6 cells
# Outline: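 Cells were incubated 24 h with 12.5 μM test compound; wild-type cells in medium with rat or hamster S9 served as a metabolism reference. Medium was protein-precipitated with acetonitrile, centrifuged 12,000 × g for 5 min and run on C18 UPLC at 40 °C with a water/acetonitrile gradient (0.1% formic acid). Detection was ESI+ MRM at m/z 159.1 > 57.3 (LOD 6.8 nM), expressed relative to wild-type-cell medium (100%).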
# [7] = system: TK6 cells expressing CYP1A1; test: In vitro micronucleus assay; assay type: cell-based, human; details: without S9; positive control B(a)P at 1 μM
# [8] = system: TK6 cells expressing CYP2E1; test: In vitro micronucleus assay; assay type: cell-based, human; details: without S9; positive control NDMA at 10 μM
# [9] = system: TK6 cells expressing CYP3A4; test: In vitro micronucleus assay; assay type: cell-based, human; details: without S9; positive control lasiocarpine at 0.5 μM
# [10] = system: human HepG2 cells overexpressing CYP2A6; test: MN assay in HepG2 cells; assay type: cell-based; details: Supplementary Fig. 1
# [11] = system: TK6 cells expressing CYP2A6; test: TK and HPRT gene mutation test; assay type: cell-based, human; details: Supplementary Table 1
# [12] = system: TK6 cells; test: NDBA distribution between medium and cell lysate by UPLC-MS/MS; assay type: in vitro ADME, human; details: Supplementary Fig. 2
# [13] = system: bacteria; details: cited from earlier work
# [14] = system: Salmonella typhimurium expressing human CYP2A6; details: cited from earlier work
# [15] = system: rats; details: cited from earlier work
# [16] = 20 °C; no reference given; cited from earlier work
# [17] = system: Chinese hamster V79 cells; details: exogenous microsomal activation system; ref Kuroki et al. 1977; cited from earlier work
# [18] = system: wild-type TK6 cells; test: MultiFlow DNA damage assay, γH2A.X formation; assay type: cell-based, human; details: positive control at 25 and 50 ng/ml
smiles,measurement,setting,value
"CCCCN(CCCC)N=O [NDBA, N-nitrosodibutylamine]",relative nuclei count,"[1]; 1 mM, CYP2A6-expressing TK6 cells",50%
same,BMD50 for γH2A.X induction,[2],could not be estimated
same,nuclear P53 response (in words),[3],did not cause an increase
same,%MN response (in words),[4]; 24 h,did not cause any significant increase
same,BMD50 for MN frequency,[4],could not be estimated
same,G2/M phase cell cycle arrest (in words),[5]; 1 mM,did not cause G2/M phase cell cycle arrest
same,percentage of cells in G2/M phase (in words),[5]; 1 mM,decreased
same,percentage of cells in the sub-G1 phase (in words),[5]; 1 mM,significantly increased
same,metabolism of NDBA (amount in medium vs wild-type TK6 cells),[6],did not efficiently metabolize NDBA
same,MN formation (in words),[7],no effect
same,MN formation (in words),[8],no effect
same,MN formation (in words),[9],no effect
same,%MN frequencies (in words),[10],did not increase %MN frequencies
same,TK or HPRT gene mutations (in words),[11],did not induce TK or HPRT gene mutations
same,NDBA in the cell culture medium (in words),[12],most of the NDBA remains in the cell culture medium
same,amount of NDBA in the cell lysate (in words),[12],only a very limited amount of NDBA is found in the cell lysate
same,Ames test result,[13]; ref Bonfanti et al. 1990,positive
same,Ames test result,"[13]; with metabolic activation by rodent S9, ref Inami et al. 2009",positive
same,mutagenicity in the Ames test with metabolic activation by CYP2A6 or CYP1A1,[14]; ref Fujita and Kamataki 2001,mutagenic
"CCN(CC)N=O [NDEA, N-nitrosodiethylamine]",cytotoxicity at the highest concentration tested,[1]; CYP2A6-expressing TK6 cells,15–30%
same,γH2A.X increase over control,"[2]; 6.25 μM (lowest concentration tested), 24 h",1.5 fold
same,γH2A.X fluorescence signal increase over the controls,"[2]; 100 μM, 24 h",2.7 fold
same,increase in nuclear P53 vs vehicle control,[3],1.7 fold
same,lowest observed adverse effect level (LOAEL) for nuclear P53 increase,[3],25 µM
same,nuclear P53 response (in words),[3],concentration-dependent increases
same,increase in %MN,"[4]; 100 μM, 24 h",2.6 fold
same,%MN response (in words),[4]; 24 h,concentration-dependent increases
same,"genotoxic potency relative to NMPA (BMD50 estimates, both endpoints)",[4],more than tenfold less genotoxic
same,percentage of cells in G2/M phase,[5]; 100 μM,25.1%
same,G2/M phase cell cycle arrest (in words),[5],resulted in G2/M phase cell cycle arrest
same,percentage of cells in S phase (in words),[5],concurrent decrease
same,Ames test result,[13]; ref Aiub et al. 2003,positive
"CC(C)N(N=O)C(C)C [NDIPA, N-nitrosodiisopropylamine]",cytotoxicity,"[1]; concentrations up to 1 mM, cell line not given",not cytotoxic
same,BMD50 for γH2A.X induction,[2],could not be estimated
same,nuclear P53 response (in words),[3],did not cause an increase
same,%MN response (in words),[4]; 24 h,did not cause any significant increase
same,BMD50 for MN frequency,[4],could not be estimated
same,mean tumor induction period,"[15]; 25 mg/kg dosing group, ref Lijinsky and Taylor 1979",770 days
same,mean tumor induction period,"[15]; 50 mg/kg dosing group, ref Lijinsky and Taylor 1979",430 days
same,carcinogenicity,"[15]; Sprague–Dawley rats, ref Lijinsky and Taylor 1979",weak carcinogen
"CN(C)N=O [NDMA, N-nitrosodimethylamine, reference compound]",MN formation (in words),[8],significant increases in MN formation
same,Ames test result,[13]; ref Aiub et al. 2003,positive
same,vapor pressure,[16],> 1 mm Hg
"CCN(N=O)C(C)C [NEIPA, N-nitrosoethylisopropylamine]",cytotoxicity at the highest concentration tested,[1]; CYP2A6-expressing TK6 cells,15–30%
same,γH2A.X response (in words),[2]; 24 h treatment with nitrosamine,concentration-dependent increase
same,increase in nuclear P53 vs vehicle control,[3],1.5 fold
same,lowest observed adverse effect level (LOAEL) for nuclear P53 increase,[3],12.5 µM
same,nuclear P53 response (in words),[3],concentration-dependent increases
same,increase in %MN,"[4]; 100 μM, 24 h",3.6 fold
same,%MN response (in words),[4]; 24 h,concentration-dependent increases
same,"genotoxic potency relative to NMPA (BMD50 estimates, both endpoints)",[4],more than tenfold less genotoxic
same,percentage of cells in G2/M phase,[5]; 100 μM,27.0%
same,G2/M phase cell cycle arrest (in words),[5],resulted in G2/M phase cell cycle arrest
same,percentage of cells in S phase (in words),[5],concurrent decrease
"CN(CCCC(=O)O)N=O [NMBA, N-nitroso-N-methyl-4-aminobutanoic acid]",cytotoxicity at the highest concentration tested,[1]; CYP2A6-expressing TK6 cells,15–30%
same,concentration producing increased γH2A.X signals,"[2]; 24 h, increased signals only above this concentration",above 100 μM
same,nuclear P53 response (in words),[3],did not cause an increase
same,%MN response (in words),[4]; 24 h,concentration-dependent increases
same,"genotoxic potency relative to NMPA (BMD50 estimates, both endpoints)",[4],more than 100 fold
same,percentage of cells in G2/M phase,[5]; 400 μM,24.3%
same,G2/M phase cell cycle arrest (in words),[5],resulted in G2/M phase cell cycle arrest
same,percentage of cells in S phase (in words),[5],concurrent decrease
same,carcinogenicity,"[15]; rats, large doses in drinking water, ref Lijinsky et al. 1983",caused only bladder cancer
"CN(N=O)c1ccccc1 [NMPA, N-nitrosomethylphenylamine]",cytotoxicity at the highest concentration tested,[1]; CYP2A6-expressing TK6 cells,15–30%
same,γH2A.X increase over control,"[2]; 0.625 μM, 24 h",1.3 fold
same,BMD50 for γH2A.X induction,[2],1.1 µM
same,lowest observed adverse effect level (LOAEL) for nuclear P53 increase,[3],1.25 µM
same,nuclear P53 response (in words),[3],concentration-dependent increases
same,increase in %MN,"[4]; 2.5 μM, 24 h",2.0 fold
same,%MN in treated cells relative to controls,"[4]; 10 μM (highest concentration tested), 24 h",2.8 fold
same,%MN response (in words),[4]; 24 h,concentration-dependent increases
same,BMD50 for MN frequency,[4],2.2 µM
same,percentage of cells in G2/M phase,[5]; 10 μM,32.9%
same,G2/M phase cell cycle arrest (in words),[5],resulted in G2/M phase cell cycle arrest
same,percentage of cells in S phase (in words),[5],concurrent decrease
same,mutagenicity in a standard Ames test,[13]; ref Koepke et al. 1990,not mutagenic
same,mutagenicity in Salmonella typhimurium expressing human CYP2A6,[14]; ref Kushida et al. 2000,mutagenic
same,mutagenicity in V79 cells,[17],not mutagenic
same,carcinogenicity,"[15]; rats, ref Kroeger-Koepke et al. 1983",potent esophageal carcinogen
same,vapor pressure,[16],> 1 mm Hg
"C/C=C(/C)C(=O)O[C@H]1CCN2CC=C(COC(=O)[C@@](O)([C@H](C)OC)C(C)(C)O)[C@H]12 [lasiocarpine, Lasiocarpine, reference compound]",MN formation (in words),[9],significant increases in MN formation
"CO[C@@]12[C@H](COC(N)=O)C3=C(C(=O)C(C)=C(N)C3=O)N1C[C@@H]1N[C@@H]12 [mitomycin C, reference compound]",γH2A.X response (in words),[2]; positive control at 25 and 50 ng/ml,robust increase
same,γH2A.X response (in words),[18],robust increase
